{"source": "paper PMC8521395", "about": "(Journal of Antimicrobial Chemotherapy, 2021)", "assay_type_in_all_cases": "cell-based, Escherichia coli", "key": {"E. coli": {"system": "E. coli", "assay": "MIC of chloramphenicol and nalidixic acid in AB medium", "conditions": "printed as the concentration equal to 10×MIC"}, "MG1655": {"system": "MG1655", "assay": "MIC determination by broth microdilution", "conditions": "MG1655, non-cation-adjusted Mueller-Hinton broth (MHB-I), low-binding plastic, 37°C, 18 h, turbidity OD595"}, "NrdA protein": {"system": "NrdA protein", "assay": "Western-blot analysis of NrdA protein level", "conditions": "8 μM PNA-peptide, 3 h, AB medium, WT cells, band intensity relative to WT"}, "WT E. coli cells": {"system": "WT E. coli cells", "assay": "Macromolecular synthesis", "conditions": "nalidixic acid 40 mg/L (10×MIC), AB medium without casamino acids, single experiment"}, "Strain SMR14350": {"system": "Strain SMR14350", "assay": "In vivo double-stranded DNA break visualization", "conditions": "ciprofloxacin 0.0125 mg/L, 4 h, AB medium, mean±SD of three determinations", "how_it_was_run": "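E. coli Gam-GFP reporter strain SMR14350 grown exponentially at 37°C in AB minimal medium (10 mg/L thiamine, 0.2% glucose, 0.5% casamino acids), diluted to OD450 0.05. PNA-peptide test compound (8 μM) or ciprofloxacin (0.0125 mg/L) added with anhydrotetracycline (10 mg/L) to induce Gam-GFP, for 4 h. Foci scored by fluorescence microscopy in three independent experiments (2553–3860 cells per condition).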"}, "[1]": {"system": "WT carrying pCC:nrdAByfaE", "assay": "Time-kill assay, WT carrying pCC:nrdAByfaE", "conditions": "50 μM HU, 5 h, MHB-I"}}}
{"compound": "O=C(N[C@H](CO)[C@H](O)c1ccc([N+](=O)[O-])cc1)C(Cl)Cl", "note": "[chloramphenicol]", "values": [{"measurement": "10×MIC", "setting": "E. coli", "value": 80, "unit": "µg/mL"}]}
{"compound": "H-(KFF)3K-eg1-ATTGAT TGC G -NH2 [PNA5866]", "values": [{"measurement": "MIC", "setting": "MG1655", "value": 16, "unit": "µM"}, {"measurement": "decrease of cellular NrdA protein level", "setting": "NrdA protein", "value": "did not inhibit NrdA protein levels"}]}
{"compound": "CCn1cc(C(=O)O)c(=O)c2ccc(C)nc21", "note": "[nalidixic acid]", "values": [{"measurement": "DNA synthesis (DNA replication)", "setting": "WT E. coli cells", "value": "faster cessation of DNA replication"}, {"measurement": "10×MIC", "setting": "E. coli", "value": 40, "unit": "µg/mL"}]}
{"compound": "O=C(O)c1cn(C2CC2)c2cc(N3CCNCC3)c(F)cc2c1=O", "note": "[ciprofloxacin]", "values": [{"measurement": "percentage of cells with Gam-GFP foci", "setting": "Strain SMR14350", "value": "51.9 ± 6.9", "unit": "%"}]}
{"compound": "NC(=O)NO", "note": "[HU, hydroxyurea]", "values": [{"measurement": "reduction in cfu/mL, HU alone", "setting": "[1]", "value": "< 1", "unit": "log"}]}
